Measurements reported in ChEMBL document CHEMBL1125890, “Synthesis, calcium-channel-blocking activity, and antihypertensive activity of 4-(diarylmethyl)-1-[3-(aryloxy)propyl]piperidines and structurally related compounds” (J Med Chem, 1991).

Tests used:
Rattus norvegicus [1] = test: Antihypertensive activity expressed as change in mean arterial blood pressure (MABP) in spontaneously hypertensive rats (SHR), at 3-6h after 30 mg/kg oral administration; format: functional, Artery
Outline: (§1)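 Adult male SHR, catheter implanted in carotid artery or abdominal aorta under anesthesia at least 24 h before dosing. Baseline pressure recorded 1-1.5 h. Compound given orally at 30 mg/kg as solution or suspension in 0.5% Tween 80/distilled H2O (v/v) or other vehicle. MABP read at 0.5, 1, 1.5, 2, 3, 4, 5 and 6 h. Average percent change from predose calculated per period. Paired one-tailed t test, p < 0.05. n = 3-6 rats unless noted.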

Rattus norvegicus [2] = test: Antihypertensive activity expressed as change in mean arterial blood pressure (MABP) in spontaneously hypertensive rats (SHR),at 0.5-2h after 30 mg/kg oral administration; format: functional, Artery; outline: as §1
Oryctolagus cuniculus = species on record: Oryctolagus cuniculus; test: Calcium channel-blocking activity by determined by ability to antagonize calcium-induced contractions of isolated rabbit aortic strips; format: functional; settings: Aorta, read-out: pA2 (converted)
Outline: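 Rabbit aortic strips were bathed in turn in CaCl2-containing buffer, CaCl2-free buffer, then depolarizing (KCl) CaCl2-free buffer. Cumulative CaCl2 addition induced contractions, recorded with force-displacement transducers. Responses were compared without and with 1–100 nM test compound. pA2 was calculated by the Van Rossum method from at least three tissues.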

Compound	Change (Rattus norvegicus [1])	Change (Rattus norvegicus [2])	Kb (Oryctolagus cuniculus)
COc1cc(C(C)=O)ccc1OCCCN1CCC(C(C#N)(c2ccc(F)cc2)c2ccc(F)cc2)C1 (centres undefined)	1%	-2%	6.31 nM
Fc1ccc(C(c2ccc(F)cc2)C2CCN(CCCOc3ccccc3)CC2)cc1	-2%	-1%	1.58 nM
Fc1ccc(C(c2ccc(F)cc2)C2CCN(CCCOc3ccc4ccccc4c3)CC2)cc1	-4%	-7%	7.94 nM
COc1cc(C(C)=O)ccc1OCCCN1CCC(C(C#N)(c2ccc(F)cc2)c2ccc(F)cc2)CC1	-26%	-17%	2 nM
NC(=O)c1ccc(OCCCN2CCC(C(c3ccc(F)cc3)c3ccc(F)cc3)CC2)cc1	-8%	-3%	31.6 nM
O=S(=O)(CCCN1CCC(C(c2ccc(F)cc2)c2ccc(F)cc2)CC1)c1ccccc1	3%	2%	20 nM
COc1cc(C(C)=O)ccc1OCCCN1CCC(C(c2ccc(F)cc2)c2ccc(F)c(F)c2)CC1 (centres undefined)	-30%	-27%	1.26 nM
COc1cc(C(C)=O)ccc1OCCCN1CCC(C(c2ccc(C)cc2)c2ccc(C)cc2)CC1	-2%	3%	15.8 nM
Fc1ccc(C(c2ccc(F)cc2)C2CCN(CCCOc3cccc4ccccc34)CC2)cc1	-7%	-6%	5.01 nM
COc1cc(C(C)=O)ccc1OCCCN1CCC(C(c2ccc(F)cc2F)c2ccc(F)cc2F)CC1	-16%	-12%	15.8 nM
Fc1ccc(C(c2ccc(F)cc2)C2CCN(CCCOc3ccc(Cl)cc3)CC2)cc1	-25%	-15%	2 nM
COc1cc(C(C)=O)ccc1OCCCN1CCC(C(c2ccccc2)c2ccc(F)cc2)CC1 (centres undefined)	-12%	-8%	6.31 nM
COc1cc(C(C)=O)ccc1OCCCN1CCC(CC(c2ccc(F)cc2)c2ccc(F)cc2)CC1	-10%	-13%	3.16 nM
COC(=O)c1ccc(OCCCN2CCC(C(c3ccc(F)cc3)c3ccc(F)cc3)CC2)c(OC)c1	-2%	-4%	1.26 nM
COc1ccccc1OCCCN1CCC(C(c2ccc(F)cc2)c2ccc(F)cc2)CC1	-1%	-4%	2.51 nM
COc1cc(C(=O)O)ccc1OCCCN1CCC(C(c2ccc(F)cc2)c2ccc(F)cc2)CC1	0%	9%	79.4 nM
COc1cc(C(C)=O)ccc1OCCCN1CCC(C(c2ccc(F)cc2)C2CCCCC2)CC1 (centres undefined)	-6%	3%	5.01 nM
COc1cc(C(C)=O)ccc1OCCCN1CCC(C(c2ccc(F)c(F)c2)c2ccc(F)c(F)c2)CC1	-35%	-28%	2.51 nM
COc1cc(OCCCN2CCC(C(c3ccc(F)cc3)c3ccc(F)cc3)CC2)ccc1C(C)=O	-11%	-5%	3.16 nM
Fc1ccc(C(c2ccc(F)cc2)C2CCN(CCOc3cccc4ccccc34)CC2)cc1	-27%	-19%	12.6 nM
CC(=O)c1ccc(OCCCN2CCC(C(c3ccc(F)cc3)c3ccc(F)cc3)CC2)cc1	0%	-1%	2.51 nM
COc1cc(C(C)=O)ccc1OCCCN1CCC(C(NC(C)=O)(c2ccc(F)cc2)c2ccc(F)cc2)CC1	-7%	-3%	63.1 nM
COc1cc(C#N)ccc1OCCCN1CCC(C(c2ccc(F)cc2)c2ccc(F)cc2)CC1	-9%	-3%	2 nM
COc1cc(C(C)=O)ccc1OCCCN1CCC(CC(C#N)(c2ccc(F)cc2)c2ccc(F)cc2)C1 (centres undefined)	-7%	3%	10 nM
COc1cc(C(C)=O)ccc1OCCCN1CCC(C(c2ccc(F)cc2)c2ccccn2)CC1 (centres undefined)	3%	-3%	158 nM
COc1cc(C(C)=O)ccc1OCCCN1CCC(C(C(N)=O)(c2ccc(F)cc2)c2ccc(F)cc2)CC1	5%	3%	25.1 nM
COc1cc(C(C)=O)ccc1OCCCN1CCC(C(c2ccc(Cl)cc2)c2ccc(Cl)cc2)CC1	-9%	-3%	2.51 nM
COc1cc(C(C)=O)ccc1OCCCCCN1CCC(C(c2ccc(F)cc2)c2ccc(F)cc2)CC1	-13%	-5%	3.16 nM
